From BindingDB's records for doi:10.1016/j.bmc.2019.115122 (Hokkaido University, 2019)

Molecular target: T1, Peroxisome proliferator-activated receptor gamma (Homo sapiens, UniProt P37231)
T1 sequence (P37231 whole entry): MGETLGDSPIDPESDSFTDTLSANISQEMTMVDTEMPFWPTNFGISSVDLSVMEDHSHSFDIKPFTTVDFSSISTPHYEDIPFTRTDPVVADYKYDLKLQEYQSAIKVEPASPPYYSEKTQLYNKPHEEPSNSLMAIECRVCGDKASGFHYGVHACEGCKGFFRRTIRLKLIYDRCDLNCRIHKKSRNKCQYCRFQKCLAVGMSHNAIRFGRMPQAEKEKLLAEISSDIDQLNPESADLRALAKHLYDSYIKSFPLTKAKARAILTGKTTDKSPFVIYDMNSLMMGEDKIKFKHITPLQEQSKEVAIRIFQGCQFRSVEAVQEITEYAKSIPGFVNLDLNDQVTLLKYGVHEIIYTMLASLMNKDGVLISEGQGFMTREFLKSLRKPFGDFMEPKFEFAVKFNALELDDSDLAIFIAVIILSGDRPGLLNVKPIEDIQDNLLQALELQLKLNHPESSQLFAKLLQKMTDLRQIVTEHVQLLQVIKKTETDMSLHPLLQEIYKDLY
Test: Agonist activity at PPARgamma in human MKN45 cells assessed as induction of cell aggregation incubated for 5 days by Hoechst 33342 staining based IN cell analyzer method
Procedure, shortened: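 MKN45 cells in RPMI1640 with 10% FBS at 37 °C, 5% CO2, seeded 2500 cells/well and exposed to compound 1-1000 nM (n = 3 per concentration) for 5 days. Nuclei stained with Hoechst 33342, imaged on IN Cell Analyzer, nuclear area computed. Maximum activity expressed as % of reference compound maximum; EC50 = concentration giving 50% of own maximum.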

Structure (SMILES)	EC50
COCc1nc2cc(Cl)ccn2c1Cc1ccc2c(c1)COc1cc(F)ccc1/C2=C(\C)c1noc(=O)[nH]1	1 nM

Molecular target: not listed separately
Test: Agonist activity at PPARgamma in human MKN45 cells assessed as induction of cell aggregation incubated for 5 days by Hoechst 33342 staining based IN cell analyzer method

Structure (SMILES)	EC50
C/C(=C1/c2ccc(Cc3c(C4CC4)nc4ccccn34)cc2COc2cc(F)ccc21)c1noc(=O)[nH]1	5.3 nM
CCCc1nc2ccccc2n1Cc1ccc2c(c1)COc1c(F)cccc1/C2=C(\C)c1noc(=O)[nH]1	3.8 nM
C/C(=C1/c2ccc(Cc3c(C4CC4)nc4cc(Cl)ccn34)cc2COc2cc(F)ccc21)c1noc(=O)[nH]1	1.4 nM
C/C(=C1/c2ccc(Cn3c(C4CC4)nc4c(Cl)ccnc43)cc2COc2cc(F)ccc21)c1noc(=O)[nH]1	32 nM
C/C(=C1/c2ccc(Cc3c(C4CC4)nc4c(Cl)cccn34)cc2COc2cc(F)ccc21)c1noc(=O)[nH]1	2.5 nM
CCCc1nc2c(C)cccc2n1Cc1ccc2c(c1)COc1ccccc1/C2=C(\C)c1noc(=O)[nH]1	3.3 nM
C/C(=C1/c2ccc(Cn3c(C4CC4)nc4c(Cl)nccc43)cc2COc2cc(F)ccc21)c1noc(=O)[nH]1	22 nM
C/C(=C1/c2ccc(Cc3c(C4CC4)nc4ccc(Cl)cn34)cc2COc2cc(F)ccc21)c1noc(=O)[nH]1	2 nM
C/C(=C1/c2ccc(Cc3c(C4CC4)nc4c5c(ccn34)OCC5)cc2COc2cc(F)ccc21)c1noc(=O)[nH]1	19 nM
C/C(=C1/c2ccc(Cc3c(C4CC4)nc4cc(F)ccn34)cc2COc2cc(F)ccc21)c1noc(=O)[nH]1	1.7 nM
CCCc1nc2ccccc2n1Cc1ccc2c(c1)COc1cc(F)ccc1/C2=C(\C)c1noc(=O)[nH]1	1 nM
CCCc1nc2ccccc2n1Cc1ccc2c(c1)COc1ccc(F)cc1/C2=C(\C)c1noc(=O)[nH]1	7 nM
C/C(=C1/c2ccc(Cn3c(C4CC4)nc4cscc43)cc2COc2cc(F)ccc21)c1noc(=O)[nH]1	3 nM
